Measurements: ChEMBL document CHEMBL1148342, “Synthesis, X-ray crystal structures, stabilities, and in vitro cytotoxic activities of new heteroarylacrylonitriles” (J Med Chem, 2004)

What was measured:
KYSE-70 cell line [1] = assay: Growth inhibition against human KYSE-70 cell lines; format: functional, cell-based
How it was run: (§1)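 Cells were grown in RPMI-1640 with 2 g/L NaHCO3 and 10% FCS at 37 °C in 5% CO2, seeded at 1000 cells/well, and dosed 24 h later at five geometric dilutions for 96 h of continuous exposure. Cells were then glutaraldehyde-fixed and stained with crystal violet, with OD read at 570 nm. IC50 was taken from the dose–response data.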

RT-4 = assay: Growth inhibition against human RT-4 cell lines; format: functional, cell-based; how it was run: as §1
RT-112 = assay: Growth inhibition against human RT-112 cell lines; format: functional, cell-based; how it was run: as §1
LCLC-103H cell line [2] = assay: Growth inhibition against human LCLC-103H cell lines; format: functional, cell-based
How it was run: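 LCLC-103H cells were grown in RPMI-1640 with 2 g/L NaHCO3 and 10% FCS (5% CO2, 37 °C) and plated at 250 cells/well. After 24 h, five geometric dilutions were applied continuously for 96 h. Fixation was with glutaraldehyde, followed by crystal violet staining and OD at 570 nm. IC50 came from the dose–response curves.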

KYSE-510 = assay: Cytotoxic activity against human KYSE-510 cell line at 20 uM expressed as percent growth value; format: functional
How it was run: (§2)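 Cells in RPMI-1640 with 10% FCS were seeded (1000 cells/well; KYSE-510 500, LCLC-103H 250), then exposed 24 h later for 96 h. Read-out was crystal violet staining of glutaraldehyde-fixed cells at OD 570 nm. Growth (%) = (OD treated − OD at drug addition)/(OD control − OD at drug addition) × 100.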

KYSE-520 cell line = assay: Growth inhibition against human KYSE-520 cell lines; format: functional, cell-based; how it was run: as §1
SISO [3] = assay: Cytotoxic activity against human SISO cell line at 20 uM; format: functional; how it was run: as §2
LCLC-103H cell line [4] = assay: Cytotoxic activity against human LCLC-103H cell line at 20 uM expressed as percent growth value; format: functional; how it was run: as §2
SISO [5] = assay: Growth inhibition against human SISO cell lines; format: functional, cell-based; how it was run: as §1
5637 [6] = assay: Growth inhibition against human 5637 cell lines; format: functional, cell-based; how it was run: as §1
MCF7 = assay: Growth inhibition against human MCF-7 cell lines; format: functional, cell-based
How it was run: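 MCF-7 was cultured in RPMI-1640 with 2 g/L NaHCO3, 10% FCS, 1 mM pyruvate, MEM salts and amino acids. Plating was 1000 cells/well, then after 24 h, 96 h of continuous exposure at five geometric dilutions. Crystal violet staining of glutaraldehyde-fixed cells was read at 570 nm, and IC50 was derived from the dose–response data.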

KYSE-510 (human) = assay: Growth inhibition against human KYSE-510 cell lines
DAN-G = assay: Growth inhibition against human DAN-G cell lines; format: functional, cell-based; how it was run: as §1
YAPC = assay: Compound was tested for growth inhibition against human YAPC cell lines; format: functional, cell-based; how it was run: as §1
TERT-RPE1 = assay: Compound was tested for growth inhibition against human h-TERTRPE1 cell lines; format: functional, cell-based
How it was run: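 The noncancerous hTERT-immortalized epithelial line h-TERT-RPE1 was grown in DMEM/F-12 with 2 g/L NaHCO3 and 10% FCS (37 °C, 5% CO2) and seeded at 1000 cells/well. Substance was added 24 h later at five geometric dilutions for 96 h continuously. The read-out was crystal violet staining after glutaraldehyde fixation, OD 570 nm, with IC50 from dose–response.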

KYSE-70 cell line [7] = assay: Cytotoxic activity against human KYSE-70 cell line at 20 uM expressed as percent growth value; format: functional; how it was run: as §2
5637 [8] = assay: Cytotoxic activity against human 5637 cell line at 20 uM expressed as percent growth value; format: functional; how it was run: as §2

| Molecule | IC50 (KYSE-70 cell line [1]; Homo sapiens, KYSE-70) [µM] | IC50 (RT-4; Homo sapiens, RT-4) [µM] | IC50 (RT-112; Homo sapiens, RT-112) [µM] | IC50 (LCLC-103H cell line [2]; Homo sapiens, LCLC-103H) [µM] | Activity (KYSE-510) | IC50 (KYSE-520 cell line; Homo sapiens, KYSE-520) [µM] | Activity (SISO [3]) | Activity (LCLC-103H cell line [4]) | IC50 (SISO [5]; Homo sapiens, SISO) [µM] | IC50 (5637 [6]; Homo sapiens) [µM] | IC50 (MCF7; Homo sapiens, MCF7) [µM] | IC50 (KYSE-510 (human); Homo sapiens, KYSE-510) [µM] | IC50 (DAN-G; Homo sapiens, DAN-G) [µM] | IC50 (YAPC; Homo sapiens, YAPC) [µM] | IC50 (TERT-RPE1; Homo sapiens, RPE-1) [µM] | Activity (KYSE-70 cell line [7]) | Activity 5637 [8] | also measured |
| --- | --- | --- | --- | --- | --- | --- | --- | --- | --- | --- | --- | --- | --- | --- | --- | --- | --- | --- |
| CN(C)c1ccc(/C=C(\C#N)c2n[nH]c(Cc3ccccc3)n2)cc1 | 2.53 | 2.5 | 3.69 | 1.65 | -1.01 | 6.26 | 1.2 | -1.8 | 3.24 | 1.38 | 1.49 | 3.36 | 4.11 | 3.48 | – | – | – | – |
| CISPLATIN | – | – | – | – | – | – | – | – | – | – | – | – | – | – | – | – | – | IC50 (KYSE-70 cell line [1]; kyse-70): 1.49 µM; IC50 (RT-4; rt-4): 3.7 µM; IC50 (RT-112; rt-112): 2.14 µM; IC50 (LCLC-103H cell line [2]; lclc-103h): 1.63 µM; IC50 (KYSE-520 cell line; kyse-520): 5.07 µM; IC50 (SISO [5]; siso): 0.2 µM; IC50 5637 [6]: 0.31 µM; IC50 (MCF7; mcf7): 0.74 µM; IC50 (KYSE-510 (human); kyse-510): 0.88 µM; IC50 (TERT-RPE1; tert-rpe1): 3.04 µM; IC50 (DAN-G; dan-g): 1.39 µM; IC50 (YAPC; yapc): 6.03 µM |
| N#C/C(=C\c1ccc([N+](=O)[O-])o1)c1n[nH]c(Cc2ccccc2)n1 | 0.4 | 1.37 | 0.75 | 0.29 | -20.7 | 0.75 | -8.1 | -7.3 | 0.37 | 0.4 | 0.61 | 0.62 | 0.49 | 0.45 | 0.42 | – | – | – |
| Cc1n[nH]c(/C(C#N)=C/c2ccc([N+](=O)[O-])o2)n1 | 0.66 | 1.48 | 1 | 0.35 | -21.3 | 0.86 | -8.7 | -8.4 | 0.27 | 0.54 | 1.47 | 0.9 | 1 | 0.85 | 0.69 | – | – | – |
| N#C/C(=C\c1cccs1)c1nc2ccccc2[nH]1 | 8.78 | 14.6 | – | 2.5 | – | – | 82.4 | – | 25.9 | 17.8 | 11.2 | – | 15 | – | – | 30.8 | 49.3 | – |
| N#C/C(=C\c1ccc([N+](=O)[O-])o1)c1n[nH]c(-c2ccccc2)n1 | 1.17 | 1.85 | 1.51 | 0.7 | -20.9 | 1.62 | -7.9 | -8.4 | 1.2 | 1.22 | 1.62 | 1.35 | 1.52 | 1.4 | 1.16 | – | – | – |
| N#C/C(=C\c1ccc([N+](=O)[O-])s1)c1nc2ccccc2[nH]1 | 0.16 | 0.27 | 0.36 | 0.17 | 20.5 | 0.11 | 18 | -6.5 | 0.31 | 0.15 | 0.16 | 0.33 | 0.32 | 0.16 | 0.39 | – | – | – |
| N#C/C(=C\c1cccc([N+](=O)[O-])c1)c1n[nH]c(-c2ccccc2)n1 | – | – | – | – | 108 | – | 85.5 | 56.4 | – | – | – | – | – | – | – | – | – | – |
| Cc1ccc(/C=C(\C#N)c2nc3ccccc3[nH]2)s1 | – | > 20 | – | 2.11 | – | – | 64.5 | 5.9 | > 20 | 20.1 | – | – | > 20 | – | – | – | 47.8 | – |
| N#C/C(=C\c1ccc(C#N)cc1)c1nc2ccccc2[nH]1 | – | – | – | – | – | – | 99.2 | – | – | – | – | – | – | – | – | 99.3 | 75.6 | – |
| N#C/C(=C\c1cccc([N+](=O)[O-])c1)c1nc2ccccc2[nH]1 | 22.5 | 7.68 | – | 1.13 | – | – | 54.2 | – | 30.9 | 15.2 | 16.4 | – | 15.8 | – | – | 55.4 | 14.4 | – |
| N#C/C(=C\c1ccco1)c1nc2ccccc2[nH]1 | – | – | – | – | – | – | 106.1 | – | – | – | – | – | – | – | – | 56.6 | 86.1 | – |
| Cc1n[nH]c(/C(C#N)=C/c2ccc([N+](=O)[O-])s2)n1 | 0.44 | 0.9 | 0.67 | 0.33 | -21.3 | 0.6 | -8.8 | -8.4 | 0.51 | 0.22 | 0.38 | 0.56 | 0.57 | 0.41 | 0.69 | – | – | – |
| N#C/C(=C\c1ccc(C(F)(F)F)cc1)c1nc2ccccc2[nH]1 | 15.6 | 16.3 | – | 1.6 | – | – | 61.8 | – | 14 | 12.2 | 9.11 | – | 17.6 | – | – | 69.7 | 34.4 | – |
| COc1cc([C@@H]2c3cc4c(cc3[C@@H](O[C@@H]3O[C@@H]5CO[C@@H](C)O[C@H]5[C@H](O)[C@H]3O)[C@H]3COC(=O)[C@H]23)OCO4)cc(OC)c1O [ETOPOSIDE] | 0.79 | 1.33 | 0.22 | – | – | 0.41 | – | – | 0.15 | 0.53 | 0.54 | 0.7 | 0.38 | 1.32 | 0.09 | – | – | – |
| Cc1n[nH]c(/C(C#N)=C/c2cccc([N+](=O)[O-])c2)n1 | – | – | – | – | 94.1 | – | 98.1 | 68.8 | – | – | – | – | – | – | – | – | – | – |
| N#C/C(=C\c1ccc(OC(F)(F)F)cc1)c1nc2ccccc2[nH]1 | – | – | – | – | – | – | 71.7 | – | – | – | – | – | – | – | – | 96.7 | 66 | – |
| N#C/C(=C\c1ccc(Cl)s1)c1nc2ccccc2[nH]1 | – | > 20 | – | 1.97 | – | – | 102.2 | 13.4 | > 20 | 22.4 | – | – | > 20 | – | – | – | 44.6 | – |
| N#C/C(=C\c1csc([N+](=O)[O-])c1)c1nc2ccccc2[nH]1 | – | > 20 | – | 1.42 | – | – | 82.3 | 8.6 | > 20 | > 20 | – | – | > 20 | – | > 5 | – | 80 | – |
| N#C/C(=C\c1ccc([N+](=O)[O-])o1)c1nc2ccccc2[nH]1 | 0.45 | 0.99 | 0.69 | 0.41 | -21.2 | 0.62 | -8.2 | -8 | 0.33 | 0.48 | 0.65 | 0.75 | 0.69 | 0.57 | 0.6 | – | – | – |
| CN(C)c1ccc(/C=C(\C#N)c2nc3ccccc3[nH]2)cc1 | – | – | – | – | – | – | 95 | – | – | – | – | – | – | – | – | 124.4 | 61.1 | – |
| COc1ccc(/C=C(\C#N)c2nc3ccccc3[nH]2)cc1 | – | – | – | – | – | – | 72.1 | – | – | – | – | – | – | – | – | 75.8 | 64.9 | – |
| N#C/C(=C\c1ccc([N+](=O)[O-])s1)c1n[nH]c(Cc2ccccc2)n1 | 0.42 | 0.59 | 0.65 | 0.31 | -21.3 | 0.29 | -8.7 | -8.4 | 0.78 | 0.32 | 0.42 | 0.53 | 0.5 | 0.36 | 0.51 | – | – | – |
| N#C/C(=C\c1ccc([N+](=O)[O-])cc1)c1nc2ccccc2[nH]1 | – | – | – | – | – | – | 99.2 | – | – | – | – | – | – | – | – | 88 | 73.9 | – |
| N#C/C(=C\c1ccc([N+](=O)[O-])s1)c1n[nH]c(-c2ccccc2)n1 | 0.35 | 1.03 | 0.83 | 0.54 | -21.7 | 0.57 | -9.9 | -6.5 | 0.89 | 0.48 | 0.68 | 0.63 | 0.42 | 0.32 | 0.42 | – | – | – |
